Data taken from ChEMBL document CHEMBL3272245, “Potent reversible anticholinesterase agents. Bis- and mono-N-substituted benzoquinolinium halides” (J Med Chem, 1977).

Key:
Butyrylcholinesterase [1] = target: T1, Butyrylcholinesterase (Equus caballus, UniProt Q9N1N9); assay: Reversible mixed-type inhibition of horse serum butyrylcholinesterase using acetylcholine bromide as substrate by Lineweaver-Burk plot analysis
Acetylcholinesterase [2] = target: T2, Acetylcholinesterase (Electrophorus electricus, UniProt O42275); assay: Reversible mixed-type inhibition of electric eel acetylcholinesterase using acetylcholine bromide as substrate by Lineweaver-Burk plot analysis
Butyrylcholinesterase [3] = target: T1, Butyrylcholinesterase; assay: Reversible mixed-type inhibition of horse serum butyrylcholinesterase using acetylcholine bromide as substrate assessed as free enzyme-inhibitor complex by Lineweaver-Burk plot analysis
Acetylcholinesterase [4] = target: T2, Acetylcholinesterase; assay: Reversible mixed-type inhibition of electric eel acetylcholinesterase using acetylcholine bromide as substrate assessed as free enzyme-inhibitor complex by Lineweaver-Burk plot analysis
Butyrylcholinesterase [5] = target: T1, Butyrylcholinesterase; assay: Mixed-type inhibition of horse serum butyrylcholinesterase using acetylcholine bromide as substrate assessed as free enzyme-inhibitor complex by Lineweaver-Burk plot analysis
Acetylcholinesterase [6] = target: T2, Acetylcholinesterase; assay: Mixed-type inhibition of electric eel acetylcholinesterase using acetylcholine bromide as substrate by Lineweaver-Burk plot analysis
Acetylcholinesterase [7] = target: T2, Acetylcholinesterase; assay: Mixed-type inhibition of electric eel acetylcholinesterase using acetylcholine bromide as substrate assessed as free enzyme-inhibitor complex by Lineweaver-Burk plot analysis
Butyrylcholinesterase [8] = target: T1, Butyrylcholinesterase; assay: Mixed-type inhibition of horse serum butyrylcholinesterase using acetylcholine bromide as substrate by Lineweaver-Burk plot analysis
Acetylcholinesterase [9] = target: T2, Acetylcholinesterase; assay: Reversible competitive inhibition of electric eel acetylcholinesterase using acetylcholine bromide as substrate assessed as free enzyme-inhibitor complex by Lineweaver-Burk plot analysis
Butyrylcholinesterase [10] = target: T1, Butyrylcholinesterase; assay: Reversible competitive inhibition of horse serum butyrylcholinesterase using acetylcholine bromide as substrate assessed as free enzyme-inhibitor complex by Lineweaver-Burk plot analysis
Acetylcholinesterase [11] = target: T2, Acetylcholinesterase; assay: Mixed-type inhibition of electric eel acetylcholinesterase using acetylcholine bromide as substrate assessed as […] by Lineweaver-Burk plot analysis
How it was run: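 Electric eel electric-organ acetylcholinesterase (0.1 unit per 10 mL reaction) added to five inhibitor concentrations each mixed with acetylcholine bromide, e.g. 0.1, 0.15, 0.25, 0.4, 0.8 mM final. Initial hydrolysis rates over 4 min at 25 °C by pH-stat titration. Lineweaver-Burk analysis; Km from inhibitor-free runs.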

T2 sequence (O42275 whole entry): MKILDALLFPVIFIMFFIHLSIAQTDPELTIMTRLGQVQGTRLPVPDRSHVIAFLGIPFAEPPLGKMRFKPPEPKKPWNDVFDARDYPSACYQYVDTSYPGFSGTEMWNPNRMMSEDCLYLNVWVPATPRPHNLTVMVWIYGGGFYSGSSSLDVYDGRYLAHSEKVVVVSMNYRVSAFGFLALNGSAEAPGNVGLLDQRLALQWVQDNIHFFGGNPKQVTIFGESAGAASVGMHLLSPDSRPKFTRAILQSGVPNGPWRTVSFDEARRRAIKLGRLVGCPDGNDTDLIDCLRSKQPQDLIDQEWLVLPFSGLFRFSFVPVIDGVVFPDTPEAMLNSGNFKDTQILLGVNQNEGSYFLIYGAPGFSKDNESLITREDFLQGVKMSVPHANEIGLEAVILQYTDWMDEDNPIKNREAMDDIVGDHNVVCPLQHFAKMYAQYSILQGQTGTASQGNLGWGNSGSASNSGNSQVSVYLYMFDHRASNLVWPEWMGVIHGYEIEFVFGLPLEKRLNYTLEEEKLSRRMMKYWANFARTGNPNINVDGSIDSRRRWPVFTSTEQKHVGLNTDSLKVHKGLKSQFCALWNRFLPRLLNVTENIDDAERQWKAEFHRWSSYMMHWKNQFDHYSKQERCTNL
T1 sequence (Q9N1N9 whole entry): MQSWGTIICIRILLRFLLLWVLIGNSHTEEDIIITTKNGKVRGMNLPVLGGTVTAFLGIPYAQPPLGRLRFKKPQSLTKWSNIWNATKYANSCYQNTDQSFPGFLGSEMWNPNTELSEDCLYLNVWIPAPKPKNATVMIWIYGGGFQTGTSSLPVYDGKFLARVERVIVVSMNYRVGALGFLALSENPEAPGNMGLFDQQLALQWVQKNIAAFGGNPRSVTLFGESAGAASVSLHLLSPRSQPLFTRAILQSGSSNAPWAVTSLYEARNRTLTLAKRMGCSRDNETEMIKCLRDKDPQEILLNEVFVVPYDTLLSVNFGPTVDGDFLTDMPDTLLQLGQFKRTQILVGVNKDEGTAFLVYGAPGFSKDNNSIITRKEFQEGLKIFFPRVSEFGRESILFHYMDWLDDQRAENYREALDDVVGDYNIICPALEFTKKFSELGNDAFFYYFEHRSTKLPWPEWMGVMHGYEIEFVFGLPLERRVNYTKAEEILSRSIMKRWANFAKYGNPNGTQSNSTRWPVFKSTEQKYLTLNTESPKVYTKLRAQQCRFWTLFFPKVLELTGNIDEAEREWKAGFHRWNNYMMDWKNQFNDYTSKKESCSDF

Row | Structure (SMILES) | Ki (Butyrylcholinesterase [1]) [µM] | Ki (Acetylcholinesterase [2]) [µM] | Ki (Butyrylcholinesterase [3]) [µM] | Ki (Acetylcholinesterase [4]) [µM] | further results
1 | c1ccc2c(c1)cc1ccccc1[n+]2CCCCCC[n+]1c2ccccc2cc2ccccc21 | 0.024 | 0.0021 | 0.0073 | 0.0021 | 
2 | C[N+](C)(CCCCCC[N+](C)(C)Cc1ccc(-c2ccccc2)cc1)Cc1ccc(-c2ccccc2)cc1 |  |  |  |  | Ki (Butyrylcholinesterase [5]): 1.5 µM; Ki (Acetylcholinesterase [6]): 120 µM; Ki (Acetylcholinesterase [7]): 39 µM; Ki (Butyrylcholinesterase [8]): 7.9 µM
3 | c1ccc2c(c1)c[n+](CCCCCC[n+]1cc3ccccc3c3ccccc31)c1ccccc21 | 0.091 | 0.0066 | 0.027 | 0.0066 | 
4 | c1ccc2c(c1)ccc1c2ccc[n+]1CCCCCC[n+]1cccc2c3ccccc3ccc21 | 1.5 | 0.072 | 0.36 | 0.01 | 
5 | c1ccc2c(c1)c[n+](Cc1ccc(C[n+]3cc4ccccc4c4ccccc43)cc1)c1ccccc21 | 0.23 | 0.71 | 0.057 | 0.18 | 
6 | C[n+]1cc2ccccc2c2ccccc21 | 6.4 | 25.5 | 1.1 | 5.6 | 
7 | CCC[n+]1cc2ccccc2c2ccccc21 | 7.5 | 13.6 | 1.3 | 3.2 | 
8 | CC(C)[n+]1cc2ccccc2c2ccccc21 | 4.8 | 97 | 1.5 | 22 | 
9 | CCCCCC[n+]1cc2ccccc2c2ccccc21 | 0.9 | 1.8 | 0.12 | 0.53 | 
10 | c1ccc(C[n+]2cc3ccccc3c3ccccc32)cc1 | 0.26 | 0.95 | 0.061 | 0.25 | 
11 | c1ccc(CC[n+]2cc3ccccc3c3ccccc32)cc1 | 0.31 | 0.78 | 0.054 | 0.28 | 
12 | OCC[n+]1cc2ccccc2c2ccccc21 | 98.4 | 45 | 37 | 31 | 
13 | O=C(O)C[n+]1cc2ccccc2c2ccccc21 | 86 | 72.4 | 41 | 12 | 
14 | CC(=O)OCC[n+]1cc2ccccc2c2ccccc21 |  |  |  |  | Ki (Acetylcholinesterase [9]): 0.38 µM; Ki (Butyrylcholinesterase [10]): 0.12 µM
15 | C[n+]1cccc2c3ccccc3ccc21 | 34 | 25.4 | 5.4 | 8.9 | 
16 | c1ccc(C[n+]2cccc3c4ccccc4ccc32)cc1 | 5.6 | 37.4 | 0.86 | 9.3 | 
17 | c1ccc(CC[n+]2cccc3c4ccccc4ccc32)cc1 | 4.9 | 18.5 | 0.92 | 1.8 | 
18 | OCC[n+]1cccc2c3ccccc3ccc21 | 210 | 160 | 79 | 83 | 
19 | CC(=O)OCC[n+]1cccc2c3ccccc3ccc21 |  |  |  |  | Ki (Acetylcholinesterase [9]): 0.95 µM; Ki (Butyrylcholinesterase [10]): 0.82 µM
20 | C[n+]1cccc2ccc3ccccc3c21 | 230 | 140 | 32 | 18 | 
21 | OCC[n+]1cccc2ccc3ccccc3c21 | 410 | 360 | 110 | 150 | 
22 | C[n+]1c2ccccc2cc2ccccc21 | 1.7 | 2.8 | 0.24 | 0.5 | 
23 | OCC[n+]1c2ccccc2cc2ccccc21 | 7.2 | 9.6 | 1.3 | 2.9 | 
24 | CC(=O)OCC[n+]1c2ccccc2cc2ccccc21 |  |  |  |  | Ki (Acetylcholinesterase [9]): 0.021 µM; Ki (Butyrylcholinesterase [10]): 0.011 µM
25 | CC(=O)OCC[n+]1ccccc1 |  |  | 120 | 320 | Ki (Acetylcholinesterase [9]): 0.021 µM; Ki (Butyrylcholinesterase [5]): 120 µM; Ki (Acetylcholinesterase [7]): 320 µM; Ki (Butyrylcholinesterase [10]): 0.011 µM
26 | c1cc[n+](CCCCCC[n+]2ccccc2)cc1 |  |  |  |  | Ki (Acetylcholinesterase [11]): 16000 µM; Ki (Butyrylcholinesterase [5]): 120 µM; Ki (Butyrylcholinesterase [8]): 620 µM
27 | C[N+](C)(CCCCCC[N+](C)(C)C1c2ccccc2-c2ccccc21)C1c2ccccc2-c2ccccc21 [HEXAFLUORENIUM BROMIDE] | 0.89 | 1.3 | 0.34 | 1.3 | 
